7 compounds from ChEMBL document CHEMBL1140339, “Spiro and dispiro-1,2,4-trioxolanes as antimalarial peroxides: charting a workable structure-activity relationship using simple prototypes” (J Med Chem, 2005) can be followed below.

SMILES strings stand for the structures. Converted amounts (≈) assume the structure as drawn.

Data set [1] can be described thus: Plasma clearance after intravenous administration of 30 mg/kg. Format: ADME, organism-based, Mus musculus. Details: dose 30 mg/kg, route intravenous. The method, boiled down:
(§1)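 Conscious, free-moving rats (n = 3 per group) were jugular- and carotid-cannulated the day before dosing under isoflurane, then fasted overnight. The iv dose was a 5 min jugular infusion in aqueous 0.1 M Captisol (10, 20 or 30 mg/kg). The oral dose was given by gavage as a suspension in 0.5% CMC/0.4% polysorbate 80/0.5% benzyl alcohol/0.9% NaCl (30, 50 or 80 mg/kg). Carotid blood was sampled over 7 h and plasma was obtained by centrifugation.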

Data set [2] concerns Mus musculus. Put plainly: Survival of mice to 30-day postinfection with Plasmodium berghei upon 10 mg/kg upon subcutaneous dose was determined. Format: functional. The method, boiled down:
(§2)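 P. berghei-infected MORO mice, groups of three, treated 1 day postinfection with a single dose (100 or 10 mg/kg, po or sc) dissolved or suspended in 3% ethanol/7% Tween-80. Activity is percent reduction in parasitemia on day 3 postinfection versus untreated controls. Survival time is compared with an untreated control group. Individual measurements generally differed by less than 10%.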

Data set [3] concerns Plasmodium falciparum. In words: Anti-parasitic effect against Plasmodium berghei in mice (Mus musculus) after 4 days at 100 mg/kg/day (T/A Tween 80) peroral dose in Peters suppressive assay. The class given is functional, organism-based. Also on record: route oral.
The subject of data set [4] is Mus musculus. Put plainly: Antimalarial activity (10 mg/kg, subcutaneously) given 1 day post infection of mice (Mus musculus) with Plasmodium berghei is its ability to reduce parasitemia on day 3 post infection. Format: functional. The method, boiled down: as §2
The subject of data set [5] is Plasmodium falciparum. Put plainly: Antiparasitic effect against Plasmodium berghei infected mice (Mus musculus) after 100 mg/kg peroral (SSV) dose after 3 days. Format: functional. The note with it: route oral.
The nature of data set [6]: Volume distribution after intravenous administration of 30 mg/kg. Format: ADME, organism-based, Mus musculus. Also on record: dose 30 mg/kg, route intravenous. The note with it: in vivo. The method, boiled down: as §1
In data set [7] the test system is Mus musculus. In words: Survival of mice to 30-day postinfection with Plasmodium berghei upon 10 mg/kg peroral dose was determined. Format: functional. The note with it: route oral. The method, boiled down: as §2
In data set [8] the test system is Plasmodium falciparum. Put plainly: Antiparasitic effect against Plasmodium berghei infected mice (Mus musculus) after 100 mg/kg peroral (T/A Tween-80) dose after 3 days. Also on record: dose 100 mg/kg, route oral. The class given is functional, organism-based. The method, boiled down:
as §2

Data set [9] is described as follows: Plasma half life period after intravenous administration ( 30 mg/kg ). Format: ADME, organism-based, Mus musculus. Details: dose 30 mg/kg, route intravenous. The method, boiled down: as §1
Data set [10] in a line: Bioavailability obtained after oral administration of 80 mg/kg. The note with it: in vivo. The class given is ADME, organism-based, Mus musculus. The method, boiled down: as §1
Data set [11] is filed under the species Mus musculus. Put plainly: Effective dose required to reduce the parasitemia in mice by suppressive test after 4 day postinfection. The class given is functional. The method, boiled down: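 Peters 4-day suppressive test in P. berghei-infected mice with multiple daily oral doses. ED50/ED90 are given in (mg/kg)/day.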
A short description of data set [12]: Plasma half life period after intravenous administration ( 10 mg/kg ). The note with it: rat.
Data set [13] relates to Mus musculus. In words: Effective dose required to reduce the parasitemia in mice when compound administered with Tween-80 after 3 day postinfection. The class given is functional.
Data set [14] is described as follows: Plasma clearance after intravenous administration of 10 mg/kg. The note with it: rat.
Data set [15] can be described thus: Oral bioavailability (dose 50 mg/kg). The note with it: rat, in vivo.
Data set [16] deals with Plasmodium falciparum. In words: In vitro inhibition of chloroquine-resistant Plasmodium falciparum K1. The class given is functional, organism-based.
Data set [17] concerns Plasmodium falciparum. Put plainly: In vitro inhibition of chloroquine-sensitive Plasmodium falciparum NF54. The class given is functional, organism-based.
The subject of data set [18] is Mus musculus. In words: Antimalarial activity (10 mg/kg, peroral) given 1 day post infection of mice (Mus musculus) with Plasmodium berghei is its ability to reduce parasitaemia on day 3 post infection. Format: functional. The method, boiled down:
as §2

Data set [19] is described as follows: Volume distribution after intravenous administration of 10 mg/kg. The note with it: rat, in vivo.
Data set [20] can be described thus: Volume distribution after intravenous administration of 20 mg/kg. The note with it: rat, in vivo.
For data set [21], the system named is Mus musculus. In words: Effective dose required to reduce the parasitemia in mice when compound administered with SSV after 3 day postinfection. Format: functional.
A short description of data set [22]: Plasma half life period after intravenous administration ( 20 mg/kg). The note with it: rat, in vivo.
Data set [23] deals with Mus musculus. In words: Antimalarial activity (100 mg/kg, peroral) given 1 day post infection of mice (Mus musculus) with Plasmodium berghei is its ability to reduce parasitaemia on day 3 post infection. Format: functional. The method, boiled down: as §2
Data set [24] relates to Mus musculus. In words: Survival of mice to 30-day postinfection with Plasmodium berghei upon 100 mg/kg peroral dose was determined. The class given is functional. The note with it: route oral. The method, boiled down: as §2
Data set [25] deals with Mus musculus. Put plainly: Antimalarial activity (100 mg/kg, subcutaneously) given 1 day post infection of mice (Mus musculus) with Plasmodium berghei is its ability to reduce parasitemia on day 3 post infection. Format: functional. The method, boiled down:
as §2

Data set [26] concerns Mus musculus. Put plainly: Survival of mice to 30-day postinfection with Plasmodium berghei upon 10 mg/kg upon peroral dose was determined. The class given is functional. The note with it: route oral. The method, boiled down:
as §2

For data set [27], the system named is Mus musculus. In words: Survival of mice to 30-day postinfection with Plasmodium berghei upon 100 mg/kg upon subcutaneous dose was determined. The class given is functional. The method, boiled down: as §2
The nature of data set [28]: Bioavailability obtained after oral administration of 30 mg/kg (n=1). The class given is ADME, organism-based, Mus musculus. The note with it: in vivo. The method, boiled down: as §1
The nature of data set [29]: Plasma half life period after intravenous administration ( 20 mg/kg ). The note with it: rat.
Data set [30] can be described thus: Plasma clearance after intravenous administration of 20 mg/kg. The note with it: rat.

Compound `CC1(C)COC2(CCC3(CC2)OOC2(O3)C3CC4CC(C3)CC2C4)OC1` (stereo not given) gave a clearance in data set [1] of 83 mL/min/kg. In addition, the values for the Survival in [2] and in [7] were 18 days and 11.4 days, respectively. In addition, the EC50 was 1.8 (mg/kg)/day in data set [3] and 1.5 (mg/kg)/day in data set [8]. The Reduction in data set [4] is listed as greater than 99.99%. In addition, the EC90 in data set [5] is given as 6.2 (mg/kg)/day. This compound also returned a Vd in data set [6] of 18 L/kg. The compound also registered a half-life in data set [9] of 2.58 h. In [10], the bioavailability is 0.73%.
Regarding `CCOC(=O)N1CCC2(CC1)OOC1(O2)C2CC3CC(C2)CC1C3` (stereo not given), the ED90 in [11] is given as 2 (mg/kg)/day; in [13] it was 5.5 (mg/kg)/day. This compound returned a half-life in [12] of 5.73 h. Also, the Survival was 8.9 days in [2] and 7.7 days in data set [7]. Also, in [14], the clearance came out at 47 mL/min/kg. For the same compound, the Reduction in data set [4] is given as 99.9%; in data set [18], 99.5%. In data set [15], this compound registered a bioavailability of 1.5%. Further, the IC50 in data set [16] is 0.29 ng/mL (≈ 0.859 nM); in data set [17] it was 0.57 ng/mL (≈ 1.69 nM). The Vd in data set [19] was 23 L/kg.
In the case of `O=C1CCC2(CC1)OOC1(O2)C2CC3CC(C2)CC1C3` (stereo not given), in data set [20], the Vd is 12 L/kg. The ED50 was 1.5 (mg/kg)/day in data set [11], 3.5 (mg/kg)/day in data set [13] and 8.7 (mg/kg)/day in [21]. Further, the ED90 is 6.1 (mg/kg)/day in data set [11], 7 (mg/kg)/day in data set [13] and 12 (mg/kg)/day in data set [21]. Besides, the Survival in [2] was 8.6 days; in [24], 10.7 days; in data set [26], 7.1 days; in data set [27] it was 30 days. Further, the Reduction is 99.7% in data set [4], 94% in data set [18], greater than 99.99% in [23] and greater than 99.99% in [25]. In addition, the IC50 in [16] was 0.48 ng/mL (≈ 1.72 nM); in data set [17] it was 0.73 ng/mL (≈ 2.62 nM). For the same compound, in data set [22], the T1/2 was determined as 1.95 h.
Consider `c1ccc(C2CCC3(CC2)OOC2(O3)C3CC4CC(C3)CC2C4)cc1` (stereo not given), for which the ED90 in data set [11] is 2.6 (mg/kg)/day; in [13], 3.2 (mg/kg)/day; in data set [21] it was 5.7 (mg/kg)/day. This compound also showed a half-life in [12] of 1.62 h. Further, the Survival in data set [2] turned out to be 17.1 days; in data set [7], 12.6 days. The compound further had a clearance in [14] of 33 mL/min/kg. Moreover, the Reduction in data set [4] is reported as 99.92%. The compound further displayed a bioavailability in data set [28] of 9.5%. For the same compound, in [19], the Vd turned out to be 5 L/kg.
As to `C1CCC2(CC1)OOC1(O2)C2CC3CC(C2)CC1C3` (stereo not given), the Reduction in [4] was greater than 99.99%; in [18], 94%; in data set [23], greater than 99.99%; in [25], greater than 99.99%. Moreover, the Survival in data set [24] came to 14.3 days; in data set [26], 7.2 days; in [27], 28 days.
Consider `CO[C@H]1O[C@@H]2O[C@@]3(C)CC[C@H]4[C@H](C)CC[C@@H]([C@H]1C)[C@@]24OO3`, for which the values for the ED50 in [11], in data set [13] and in [21] were 3.1 (mg/kg)/day, 2 (mg/kg)/day and 2.7 (mg/kg)/day, respectively. In [12], this compound showed a half-life of 0.867 h. Besides, the ED90 in data set [13] is 4.3 (mg/kg)/day; in [21] it was 6.2 (mg/kg)/day. This compound registered a clearance in data set [14] of 114 mL/min/kg. The Reduction in data set [4] was 99.78%; in data set [18], 98%; in [23] it was 99.95%; in data set [25], greater than 99.99%. Besides, the bioavailability in data set [15] came to 1.4%. Further, the Survival in data set [24] and in data set [27] was 14.7 days in each case. Moreover, in data set [19], the Vd was 8 L/kg.
For `C[C@H]1[C@@H](O)O[C@@H]2O[C@@]3(C)CC[C@H]4[C@H](C)CC[C@@H]1[C@@]24OO3` [ARTENIMOL], the Vd in [20] (read-out: Vd) came to 3 L/kg. Also, in data set [29], the half-life turned out to be 0.433 h. Moreover, the clearance in data set [30] turned out to be 72 mL/min/kg.
